Reference: ChEMBL document CHEMBL4808214, “Structure-activity relationship studies in substituted sulfamoyl benzamidothiazoles that prolong NF-κB activation” (Bioorg Med Chem, 2021)
The source made the active and inactive calls. The calls are words filed in the database; no cut-off is given here.

Legend:
[1] = target: T1, Nuclear factor NF-kappa-B complex (Homo sapiens) (UniProt Q00653+P19838+Q04206); assay: Activation of NF-kappaB in human THP1-Blue NF-kappaB cells co-expressing NFkappaB-inducible SEAP assessed as increase in SEAP activity at 5 uM measured after 20 hrs by quanti-blue based colorimetric assay relative to control; type: cell-based; conditions: filed as activator
T1 sequence (P19838 whole entry, looked up): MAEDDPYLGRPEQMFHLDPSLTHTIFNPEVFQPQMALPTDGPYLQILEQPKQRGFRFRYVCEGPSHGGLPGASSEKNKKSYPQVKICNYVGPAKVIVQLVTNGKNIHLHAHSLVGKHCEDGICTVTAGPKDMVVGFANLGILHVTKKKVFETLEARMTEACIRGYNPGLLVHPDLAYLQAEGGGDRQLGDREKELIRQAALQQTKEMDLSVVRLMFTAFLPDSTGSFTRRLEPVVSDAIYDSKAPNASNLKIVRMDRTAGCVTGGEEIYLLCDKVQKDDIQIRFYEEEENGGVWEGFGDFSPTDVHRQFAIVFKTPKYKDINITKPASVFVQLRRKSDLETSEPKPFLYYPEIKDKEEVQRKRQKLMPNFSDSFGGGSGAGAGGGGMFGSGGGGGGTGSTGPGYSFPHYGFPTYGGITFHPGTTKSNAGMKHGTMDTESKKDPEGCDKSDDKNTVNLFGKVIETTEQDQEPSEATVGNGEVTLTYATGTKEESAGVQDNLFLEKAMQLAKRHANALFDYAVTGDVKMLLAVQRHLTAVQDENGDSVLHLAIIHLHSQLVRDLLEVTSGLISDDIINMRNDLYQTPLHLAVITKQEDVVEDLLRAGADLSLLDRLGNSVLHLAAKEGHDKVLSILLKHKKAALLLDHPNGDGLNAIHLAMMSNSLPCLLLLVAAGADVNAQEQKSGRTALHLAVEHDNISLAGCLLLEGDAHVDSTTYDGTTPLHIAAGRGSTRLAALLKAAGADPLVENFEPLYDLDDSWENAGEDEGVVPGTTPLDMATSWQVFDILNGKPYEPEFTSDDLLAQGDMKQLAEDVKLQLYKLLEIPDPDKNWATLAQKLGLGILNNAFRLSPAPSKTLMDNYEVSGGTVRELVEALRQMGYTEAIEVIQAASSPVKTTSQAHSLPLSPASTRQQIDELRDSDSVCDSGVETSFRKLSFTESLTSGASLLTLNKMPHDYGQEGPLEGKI
T1 sequence (Q00653 whole entry, looked up): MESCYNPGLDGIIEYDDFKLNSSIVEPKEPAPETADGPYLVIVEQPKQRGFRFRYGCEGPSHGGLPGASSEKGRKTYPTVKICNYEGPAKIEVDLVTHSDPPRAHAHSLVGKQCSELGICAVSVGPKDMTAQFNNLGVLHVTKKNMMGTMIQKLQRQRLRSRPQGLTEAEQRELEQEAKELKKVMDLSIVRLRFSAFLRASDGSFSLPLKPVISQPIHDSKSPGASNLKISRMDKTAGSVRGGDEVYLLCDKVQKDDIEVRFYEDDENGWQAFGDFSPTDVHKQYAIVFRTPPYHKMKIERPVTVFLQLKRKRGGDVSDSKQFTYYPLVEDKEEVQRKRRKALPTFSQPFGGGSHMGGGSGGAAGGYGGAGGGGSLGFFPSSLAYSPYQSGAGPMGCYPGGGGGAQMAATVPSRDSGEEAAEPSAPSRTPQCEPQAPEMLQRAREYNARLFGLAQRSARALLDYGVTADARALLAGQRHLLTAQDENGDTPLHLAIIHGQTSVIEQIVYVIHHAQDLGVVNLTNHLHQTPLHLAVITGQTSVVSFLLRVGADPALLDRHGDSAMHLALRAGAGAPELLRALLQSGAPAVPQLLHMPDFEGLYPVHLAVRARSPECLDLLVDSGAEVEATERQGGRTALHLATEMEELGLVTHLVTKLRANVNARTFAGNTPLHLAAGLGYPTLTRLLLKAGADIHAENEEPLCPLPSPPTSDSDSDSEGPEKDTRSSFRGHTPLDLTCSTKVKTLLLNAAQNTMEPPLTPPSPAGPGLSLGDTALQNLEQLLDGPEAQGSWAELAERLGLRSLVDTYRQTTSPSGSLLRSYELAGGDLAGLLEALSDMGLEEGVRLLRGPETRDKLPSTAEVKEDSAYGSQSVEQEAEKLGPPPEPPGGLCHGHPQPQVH
T1 sequence (Q04206 whole entry, looked up): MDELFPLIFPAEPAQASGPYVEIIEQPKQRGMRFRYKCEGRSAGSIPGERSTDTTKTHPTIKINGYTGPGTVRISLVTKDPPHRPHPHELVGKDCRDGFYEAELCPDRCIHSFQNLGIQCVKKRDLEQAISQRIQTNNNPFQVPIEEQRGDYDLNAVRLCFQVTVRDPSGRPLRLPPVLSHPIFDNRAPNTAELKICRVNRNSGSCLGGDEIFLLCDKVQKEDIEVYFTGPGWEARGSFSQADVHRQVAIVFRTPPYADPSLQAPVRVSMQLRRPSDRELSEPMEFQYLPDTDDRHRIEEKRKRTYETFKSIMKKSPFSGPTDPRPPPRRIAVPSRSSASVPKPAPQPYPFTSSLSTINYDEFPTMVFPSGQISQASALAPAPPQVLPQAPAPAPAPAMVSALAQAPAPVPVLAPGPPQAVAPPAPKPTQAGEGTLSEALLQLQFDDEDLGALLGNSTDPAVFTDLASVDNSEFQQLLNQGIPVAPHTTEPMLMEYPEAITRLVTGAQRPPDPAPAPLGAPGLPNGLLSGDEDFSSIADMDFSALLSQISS
Procedure, shortened: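 THP1-Blue NF-κB reporter cells plated at 10^5/well in RPMI with 10% FBS, penicillin/streptomycin and Normocin. Compound added at 5 μM final (0.5% DMSO), then incubated 20 h. Secreted SEAP in the supernatant was read colorimetrically with QuantiBlue at 630 nm. Two-point normalization set vehicle (0.5% DMSO) as 100% and a reference activator as 200%.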

THP-1 = assay: Cytotoxicity against human THP-1 cells assessed as cell viability at 5 uM measured after 18 hrs by MTT assay relative to control; type: cell-based; conditions: thp-1, 18 h
Procedure, shortened: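 THP-1 cells were plated at 10^5/well in RPMI with 10% FBS and penicillin/streptomycin, then given compound at 5 μM final (0.5% DMSO) for 18 h. MTT at 0.5 mg/mL was added for 4–6 h, followed by SDS/HCl lysis buffer overnight. Absorbance was read at 570 nm against a 650 nm reference. Viability was normalized to DMSO as 100%.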

[2] = target: T1, Nuclear factor NF-kappa-B complex (Homo sapiens); assay: Activation of NF-kappaB in human THP-1 cells assessed as increase in IL-8 production in the presence of LPS at 5 uM measured by ELISA relative to control; type: cell-based; conditions: filed as activator
Procedure, shortened: (§1)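 THP-1 cells and BMDCs from the femurs and tibias of C57BL/6 mice were treated overnight with compound (5 μM) or vehicle (0.5% DMSO), with or without LPS at 1 ng/mL. Secreted IL-8 (THP-1) and IL-12 (BMDC) in the supernatant were measured by ELISA.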

BMDC [3] = assay: Activation of NF-kappaB in mouse BMDC cells assessed as enhanced IL-12 production in the presence of LPS at 5 uM measured by ELISA relative to control; type: cell-based; conditions: filed as activator; procedure, shortened: as §1
Mus musculus = organism: Mus musculus; assay: Co-adjuvanticity in MPLA/OVA-immunized BALB/c mouse assessed as increase in ovalbumin specific IgG production at 50 nmol treated on day 0 and 21 measured after 28 days by ELISA; type: functional, organism-based; conditions: time 28.0 day
Procedure, shortened: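 BALB/c mice aged 7–9 weeks, n=5 per group, were injected into the gastrocnemius muscle on days 0 and 21. Mice were bled on day 28 and OVA-specific IgG titers measured by ELISA. Groups were compared with one-way ANOVA and Dunnett's post hoc test.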

BMDC [4] = assay: Activation of NF-kappaB in mouse BMDC cells assessed as enhanced IL-12 production at 5 uM measured by ELISA relative to control; type: cell-based; procedure, shortened: as §1

Row | Compound | Activity [1] | Activity (THP-1) | Activity [2] | Activity (BMDC [3]) | Activity (Mus musculus) | Activity (BMDC [4])
1 | CCCC#Cc1sc(NC(=O)c2ccc(S(=O)(=O)N3CCCCC3)cc2)nc1-c1cc(C)ccc1C | 393% | 106% | Active | Active | Active | inactive
2 | Cc1ccc(C)c(-c2csc(NC(=O)c3ccc(S(=O)(=O)N4CCCCC4)cc3)n2)c1 | 200% | 103% | Active | Active |  | inactive
3 | Cc1ccc(Br)c(-c2csc(NC(=O)c3ccc(S(=O)(=O)N4CCCCC4)cc3)n2)c1 | 254% | 98% | Active | Active |  | inactive
4 | CCCC1CCN(S(=O)(=O)c2ccc(C(=O)Nc3nc(-c4cc(C)ccc4C)cs3)cc2)CC1 | 517% | 111% | Active | Active | Active | inactive
5 | Cc1ccc(C)c(-c2csc(NC(=O)c3ccc(C(=O)N4CCCCC4)cc3)n2)c1 | 99% | 88% |  |  |  | 
